Screening results: PubChem, several laboratories
Rows were chosen to be rich in hits. Some 8.7% of all compounds tested hit in one or more screens of this group.
Pyk2 oligo antag: antagonists of human Pyk2 oligomerization; Q14289; Q293 cells, Pyk2 FERM NanoBiT luminescence; hits give low values; z-score (the deposit names both 25 µM and 10 µM); 99,000 compounds, 0.83% hits; AID 1347419;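 active = Z-score of -3 or lower, scaled per plate to the spread of control and sample wells; inactive = z-score above -3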;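 also: negative z-score means lost luminescence so less FERM oligomerization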
Ecoli tolC: growth inhibitors of E. coli BW25113 tolC mutant; OD615; growth inhibition, % at 10 µM (by protocol); 65,000 compounds, 2.2% hits;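 active = growth inhibition at or above a cutoff equal to the mean over every tested compound plus 3 SD, cut at about 60% in these data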;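 also: growth measured after 20 h incubation at 37 °C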
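signal = optical density read at 615 nm | test system = E. coli ΔtolC::kan strain BW25113 | timing = 20 h compound exposure of bacteria at 37 °C | buffer or medium = LB medium plus 50 µg/mL kanamycin | compound dosing = 10 µM final, single dose | evaluation = % inhibition of E. coli growth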
PostGolgi ctrl: growth of the yeast control strain, post-Golgi counter-screen; efflux-deficient yeast background strain, growth absorbance A615, 16 h; inhibition, % at 10 µM; 98,000 compounds, 5% hits
Ecoli WT expand: E. coli BW25113 growth inhibition, expanded screen. OD600 absorbance. growth inhibition, % at 100 µM. 98,000 compounds, 0.15% hits. AID 710;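 active = growth inhibition above about 50% at one test dose, limit read from the data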;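 also: growth measured after 20 h incubation at 37 °C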
Cav32 inh: blocks human Cav3.2 T-type calcium channel | O95180 | 100,000 compounds, 4% hits | B-score at 10 µM | Cav3.2-expressing cells, Fluo-4 calcium fluorescence FDSS; hits give low values;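 active = single-dose well whose peak fluorescence ratio is a statistical outlier from its plate by either plate-standardised score or position-corrected B-score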
PostGolgi yeast: growth inhibition of a yeast mutant, post-Golgi transport screen; 98,000 compounds, 0.9% hits; AID 739; inhibition, % at 10 µM; post-Golgi transport phenotypic cell assay;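 also: yeast cells grown in 1536-well plates; yeast grown about 18 h at 30C before absorbance read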
Starred values were filed as active, the others as inactive; · = no result given. Rule as the data show it, unless noted: active = inhibition above about 30%; inactive = the rest.

SMILES | Pyk2 oligo antag | Ecoli tolC | PostGolgi ctrl | Ecoli WT expand | Cav32 inh | PostGolgi yeast
CCCN(CCC)S(=O)(=O)c1ccc(C(=O)O)cc1 | · | 9 | · | · | · | ·
N#C/C(=C/c1ccc(Sc2nc3ccccc3[nH]2)o1)c1cccc(F)c1 | -3.2* | · | 55* | -18 | -4.5* | 2
CCCCc1ccc(-c2nc(NC(=O)C3C4CCC(O4)C3C(=O)O)sc2C)cc1 (stereo not drawn) | · | · | 29 | 6 | -0.73 | -6
O=S(=O)(c1ccc2nc(COc3ccccc3)[nH]c2c1)N1CCOCC1 | 0.94 | 9 | 10 | 4 | 0.39 | 1
COC(=O)c1ccc(NC(=O)c2cn(-c3ccccc3)nc2-c2ccncc2)cc1 | -1.9 | · | 32* | -12 | 0.34 | 72*
Fc1ccc(/C=N/n2c(-c3cccs3)n[nH]c2=S)cc1 | 1.4 | · | 16 | 6 | -0.27 | -1
COc1cccc(OCCCCCCN2CCOCC2)c1 | -0.51 | · | 21 | -1 | 0.3 | 45*
COc1ccccc1CC(=O)N1CCN(c2cccc(C(F)(F)F)c2)CC1 | 0.35 | 12 | 7 | -5 | -4.8* | 9
COCCNC(=O)COc1cccc(Oc2ccccc2)c1 | 0.22 | 6 | 31* | 3 | 0.79 | 12
COc1cccc(C(=O)Nc2ncc3c(n2)CC(C)(C)CC3=O)c1 | 1 | -13 | -1 | -4 | -0.45 | -4
CSc1nc2ccc(NS(=O)(=O)c3ccc4c(c3)OCCO4)cc2s1 | -1.9 | 100* | 32* | -10 | -4.5* | 8
c1ccc(OCCn2cnc3ccccc32)cc1 | 0.71 | 18 | 34* | 9 | -0.74 | 12
c1cncc(-c2nc(NCC3COc4ccccc4O3)c3ccccc3n2)c1 (stereo not drawn) | -3.8* | · | 47* | -4 | · | 1
CC(C)CNC(=O)c1ccc(COc2ccc(Cl)cc2Cl)o1 | -0.14 | · | 32* | 13 | -4.5* | -9
CC(OC(=O)c1cc(=O)[nH]c2ccccc12)c1ccccc1 (stereo not drawn) | -4* | 6 | 21 | -5 | -2.9 | 1
O=C(NCc1ccco1)C(c1ccccc1)N(CC1CCCO1)C(=O)Cn1nnc2ccccc21 (stereo not drawn) | 1.1 | -15 | 10 | -5 | · | 6
CC1CCN(C(=O)Cn2c(=O)n(CCc3ccccc3)c(=O)c3ccccc32)CC1 | -1.8 | 0 | 43* | -3 | -0.15 | 21
CCS(=O)(=O)c1ccc2oc(SCC(=O)NC3CCCC(C)C3C)nc2c1 (stereo not drawn) | 0.44 | · | 1 | 5 | -0.11 | -3
CCN(CC)S(=O)(=O)c1ccc(Cc2ncc(C(F)(F)F)cc2Cl)s1 | 0.73 | · | 9 | 2 | -3.7* | -2
O=C(Cn1nc(Cl)nc1Cl)c1ccc2c(c1)OCCO2 | 0.33 | -16 | 7 | 61* | 1.6 | -4
CCCn1c(=O)[nH]c2ccccc21 | 0.66 | · | -3 | 8 | 0.55 | -5
Cc1cccc(Nc2nc(NC(C)C)nc(Oc3ccc(=O)n(C)n3)n2)c1 | -0.18 | · | 4 | 2 | 0.021 | -4
Cc1cc(-c2cc(C(=O)Nc3ccccc3)on2)nc(NC2CCCC2)n1 | · | · | · | · | -1.6 | ·
Cc1ccc(C)c(N(CC(=O)NCc2ccc3c(c2)OCO3)C(=O)CCC(=O)Nc2ccccn2)c1 | -2.8 | 7 | 30* | -7 | · | -1
Cc1nc(-c2ccccc2)sc1C(=O)CSc1ccccc1 | 0.77 | · | 30* | -6 | 0.31 | -9
SMILES | Pyk2 oligo antag | Ecoli tolC | PostGolgi ctrl | Ecoli WT expand | Cav32 inh | PostGolgi yeast
N=c1c2c(-c3ccccc3)c(-c3ccccc3)n(Cc3ccccc3)c2ncn1CCCn1ccnc1 | -0.48 | 23 | 77* | 28 | -0.45 | 95*
Cc1cc(NC(=O)CSc2nnc(C3COc4ccccc4O3)o2)no1 (stereo not drawn) | -0.4 | -20 | 42* | -17 | 1.1 | 1
O=C(NCCCn1ccnc1)c1cc2c(s1)CCCCC2 | -0.02 | -12 | 15 | 4 | 0.26 | -21
COc1ccc(NC(=O)C2CCCN2S(=O)(=O)c2ccc3c(c2)CCC(=O)N3)cc1Cl (stereo not drawn) | · | -3 | 3 | 4 | 0.57 | -1
COc1ccc(CNC(=O)Oc2ccccc2)cc1Cl | 0.24 | · | -3 | 2 | -5.2* | -5
Cc1c(C(=O)Nc2ccccc2-c2ccccc2)cccc1[N+](=O)[O-] | 0.19 | · | 12 | -5 | -0.95 | 5
N#CC1=C(N)NC(SCC(=O)Nc2ccccc2)=C(C#N)C12CCCC2 | -0.32 | 35 | 25 | 7 | -3.4 | -1
Cc1cc(C)cc(-n2ccnc2SCC(=O)Nc2ccc3c(c2)OCCO3)c1 | -0.51 | 77* | 3 | -12 | -3.9 | -8
Cc1ccc(C(=O)NNC(=S)NC(=O)c2ccc(Cl)cc2Cl)cc1 | 0.67 | · | 23 | 3 | -3.2 | 8
O=C(OCC(=O)N1CCN(C(=O)c2ccco2)CC1)c1cc(-c2ccc(F)cc2)nc2ccccc12 | -1.4 | 11 | 73* | -6 | -2.6 | 47*
O=C(CSc1nnc(-c2ccco2)o1)N1c2ccccc2CCc2ccccc21 | -0.7 | 22 | 9 | -10 | -1.2 | 2
CC(OC(=O)Cc1coc2cc3c(cc12)CCC3)C(=O)NCc1ccc2c(c1)OCO2 (stereo not drawn) | 0.15 | · | -2 | 5 | -0.76 | -1
CN(Cc1ccccc1)C1CC(=O)N(c2ccc(C(=O)O)cc2)C1=O (stereo not drawn) | 0.57 | -12 | 42* | -6 | 1.3 | -2
COCc1nc2ccccc2n1CCOc1ccccc1OC | 0.54 | 52 | 5 | 1 | -0.41 | -5
Cc1cc(C)c2c3c(sc2n1)C(c1cccc(F)c1)C(C#N)=C(N)O3 (stereo not drawn) | 0.73 | · | 74* | -2 | -0.12 | 19
CCn1nnnc1SCC(=O)Nc1cc(OC)cc(OC)c1 | -0.18 | -19 | 4 | -1 | 0.5 | -7
C=CCSc1nc2ccccc2n1C(=O)/C=C/c1cc(OC)c(OC)c(OC)c1 | -1.7 | · | 38* | -9 | · | 3
Clc1cc(Br)ccc1OCCOCCOc1cccc2cccnc12 | -0.04 | · | 60* | -5 | -1.6 | 2
O=C(Nc1ccccc1)c1ccccc1NS(=O)(=O)c1ccc(Cl)s1 | -2.5 | · | 44* | 34 | -8.7* | -8
CCOC(=O)N1CCN(C(=O)c2ccc3nc(N4CCC(C)CC4)sc3c2)CC1 | -0.66 | 8 | 4 | -5 | -0.79 | -8
CCN1CCN(c2nc3ccccc3nc2C(C#N)S(=O)(=O)c2ccc(C)c(C)c2)CC1 (stereo not drawn) | -0.54 | · | 6 | 6 | · | 3
COc1ccc(OC)c(C(c2nnnn2C2CCCC2)N2CCc3ccccc3C2)c1 (stereo not drawn) | -1.2 | 54 | 23 | -27 | · | -10
CCCC(C)NC(=O)c1nc(-c2ccccc2)n(-c2ccccc2)n1 (stereo not drawn) | -1.9 | · | 6 | 11 | -4.9* | -6
CN1C2CCC1/C(=C\c1ccccc1)C(=O)/C2=C\c1ccccc1 | -1.2 | · | 17 | -3 | -0.34 | 9
Cc1cc(C)n2nc(SCc3nnc(SCc4ccccc4)s3)nc2n1 | 0.64 | · | 39* | 0 | -1.4 | 6
N#Cc1c(NC(=O)CCn2cnc3ccccc3c2=O)oc(-c2ccccc2)c1-c1ccccc1 | -2.5 | 46 | 0 | -13 | -9.4* | 7
CC(C)C[C@H]1C(=O)N2CCC[C@H]2[C@]2(O)O[C@](NC(=O)C3C=C4c5cccc6[nH]c(Br)c(c56)C[C@H]4N(C)C3)(C(C)C)C(=O)N12 (stereo partly drawn) | · | · | · | · | -5.6* | ·
Cc1cccc(C)c1NC(=O)COc1cccc(/C=N/NC(=O)C(=O)NCc2ccccc2)c1 | 0.47 | · | -1 | -3 | -0.55 | 9
Cc1ccc(C(C)C)c(Oc2nnnn2-c2ccccc2)c1 | -2.8 | 92* | 21 | 8 | -1.8 | 0
